According to ChEMBL document CHEMBL1128640, “Thiopyranol[2,3,4-c,d]indoles as inhibitors of 5-lipoxygenase, 5-lipoxygenase-activating protein, and leukotriene C4 synthase” (J Med Chem, 1995):

Experiments:
[1] = target: T1, Polyunsaturated fatty acid 5-lipoxygenase (Homo sapiens, UniProt P09917); assay: Inhibition of Human 5-lipoxygenase
T1 sequence (P09917 whole entry): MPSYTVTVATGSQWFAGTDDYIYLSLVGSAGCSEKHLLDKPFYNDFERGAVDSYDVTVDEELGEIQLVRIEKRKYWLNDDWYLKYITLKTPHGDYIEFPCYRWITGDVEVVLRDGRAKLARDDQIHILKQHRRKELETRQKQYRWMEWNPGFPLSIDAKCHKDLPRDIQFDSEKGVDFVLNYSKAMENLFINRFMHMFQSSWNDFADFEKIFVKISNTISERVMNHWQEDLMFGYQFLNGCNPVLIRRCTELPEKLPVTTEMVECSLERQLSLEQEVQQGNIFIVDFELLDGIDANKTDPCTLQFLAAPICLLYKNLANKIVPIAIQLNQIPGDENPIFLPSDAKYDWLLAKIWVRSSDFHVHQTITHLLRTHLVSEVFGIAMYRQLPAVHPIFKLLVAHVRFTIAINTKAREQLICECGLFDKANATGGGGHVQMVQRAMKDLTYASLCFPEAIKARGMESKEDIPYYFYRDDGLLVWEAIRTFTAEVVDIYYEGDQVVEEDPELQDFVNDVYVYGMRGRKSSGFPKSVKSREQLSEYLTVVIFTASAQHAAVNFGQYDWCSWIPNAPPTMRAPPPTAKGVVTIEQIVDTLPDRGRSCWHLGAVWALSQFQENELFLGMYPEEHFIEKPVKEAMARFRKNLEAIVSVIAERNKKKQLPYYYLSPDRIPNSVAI
Summary of the method: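 Enzyme source is the 100000g supernatant (S100) of insect cells overexpressing human 5-LO. Activity followed spectrophotometrically as 5-HPETE production. IC50 is the mean of at least two independent determinations unless the value came from a single titration.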

[2] = target: T2, Arachidonate 5-lipoxygenase-activating protein (Homo sapiens, UniProt P20292); assay: Inhibition of 5-lipoxygenase activating protein using human leukocyte membrane preparations
T2 sequence (P20292 whole entry): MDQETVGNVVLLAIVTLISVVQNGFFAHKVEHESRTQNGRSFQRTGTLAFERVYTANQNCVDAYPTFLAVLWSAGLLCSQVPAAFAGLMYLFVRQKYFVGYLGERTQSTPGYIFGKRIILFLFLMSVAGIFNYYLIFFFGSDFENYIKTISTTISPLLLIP
Summary of the method: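 Binding assay on human leukocyte membrane preparations, measuring displacement of [¹²⁵I]-L-691,831 by drug. IC50 is the mean of at least two independent determinations unless the value came from a single titration.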

Rattus norvegicus = assay: Compound was tested for the inhibition of dyspnea in hyperreactive rats dosed at 5 mg/kg po; format: functional; conditions: for inhibition in vivo at 5 mg/kg: Rattus norvegicus, po
Summary of the method: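 Inbred hyperreactive rats (n = 6) pretreated with methysergide 3 μg/kg iv. Sodium salt given po in 1% or 0.5% methocel 2 h before ovalbumin antigen challenge. Read-out is percent inhibition of dyspnea duration versus litter mate-matched vehicle-treated controls.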

[3] = Bioavailability in rat; format: ADME, organism-based; conditions: in vivo
Summary of the method: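 Rats dosed with sodium salts, 20 mg/kg po in 1% methocel and 5 mg/kg iv in PEG 200 (n = 2); plasma profiles collected over 0–6 h. Bioavailability calculated as AUC_po/4 × AUC_iv.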

Row | Compound | IC50 [1] [nM] | bioavailability [3] [%] | inhibition in vivo at 5 mg/kg (Rattus norvegicus) [%] | also measured
1 | CC1Cc2c(OCc3ccc(-c4ccccc4)cn3)ccc3c2c(c(CCOc2ccc(Cl)cc2C(=O)O)n3Cc2ccc(Cl)cc2)S1 (stereo not given) | 130 | – | – | –
2 | CC1Cc2c(OCc3ccc4ccccc4n3)ccc3c2c(c(COc2ccccc2CC(=O)O)n3Cc2ccc(Cl)cc2)S1 (stereo not given) | 100 | – | – | IC50 [2]: 32 nM
3 | CC(C)c1ccc2c(c1)c(SC(C)(C)C)c(CC(C)(C)C(=O)O)n2Cc1ccc(Cl)cc1 | > 10 | – | – | –
4 | CC1Cc2c(OCc3ccc(-c4ccccc4)cn3)ccc3c2c(c(CCOc2ccccc2C(=O)O)n3Cc2ccc(Cl)cc2)S1 (stereo not given) | 60 | 37 | 42 | –
5 | CC1Cc2c(OCc3ccc4ccccc4n3)ccc3c2c(c(CSc2ccccc2C(=O)O)n3Cc2ccc(Cl)cc2)S1 (stereo not given) | 70 | – | – | IC50 [2]: 72 nM
6 | CC1Cc2c(OCc3ccc(-c4ccccc4)cn3)ccc3c2c(c(CCc2ccccc2C(=O)O)n3Cc2ccc(Cl)cc2)S1 (stereo not given) | 360 | – | – | –
7 | CC1Cc2c(OCc3ccc(-c4ccccc4)cn3)ccc3c2c(c(CCOc2ccccc2CC(=O)O)n3Cc2ccc(F)cc2)S1 (stereo not given) | 60 | 4 | 36 | –
8 | CC1Cc2c(OCc3ccccn3)ccc3c2c(c(CSc2ccccc2C(=O)O)n3Cc2ccc(Cl)cc2)S1 (stereo not given) | 55 | – | – | IC50 [2]: 760 nM
9 | CC1Cc2c(OCc3ccc(-c4ccccc4)cn3)ccc3c2c(c(COc2ccccc2CC(=O)O)n3Cc2cccc(Cl)c2)S1 (stereo in doubt; (+)14b) | 95 | – | – | –
10 | CC1Cc2c(OCc3ccc(-c4ccccc4)cn3)ccc3c2c(c(CCOc2cccc(C(=O)O)c2)n3Cc2ccc(Cl)cc2)S1 (stereo not given) | 170 | – | – | –
11 | CC1Cc2c(OCc3ccc(-c4ccccc4)cn3)ccc3c2c(c(CCOc2ccccc2CC(=O)O)n3Cc2ccc(Cl)cc2)S1 (stereo not given) | 60 | 15 | 47 | –
12 | CCC(OCCc1c2c3c(c(OCc4ccc(-c5ccccc5)cn4)ccc3n1Cc1ccc(Cl)cc1)CC(C)S2)C(=O)O (stereo not given) | – | – | 50 | –
13 | CC(C)(C)Sc1c(CC(C)(C)C(=O)O)n(Cc2ccc(Cl)cc2)c2ccc(OCc3ccc4ccccc4n3)cc12 [QUIFLAPON] | > 10000 | – | – | IC50 [2]: 1.6 nM
14 | CC1Cc2c(OCc3ccc(-c4ccccc4)cn3)ccc3c2c(c(COCc2ccccc2C(=O)O)n3Cc2ccc(Cl)cc2)S1 (stereo not given) | 62 | – | – | –
15 | CC1Cc2c(OCc3cc4ccccc4cn3)ccc3c2c(c(CSc2ccccc2C(=O)O)n3Cc2ccc(Cl)cc2)S1 (stereo not given) | 175 | – | – | IC50 [2]: 2900 nM

More lines, main results first:

Row | IC50 [1] [nM] | bioavailability [3] [%] | Compound | inhibition in vivo at 5 mg/kg (Rattus norvegicus) [%] | also measured
16 | 30 | 10 | CC1Cc2c(OCc3ccc(-c4ccccc4)cn3)ccc3c2c(c(CCSc2ccccc2C(=O)O)n3Cc2ccc(Cl)cc2)S1 (stereo not given) | – | –
17 | 40 | – | CC1Cc2c(OCc3ccc(-c4ccccc4)cn3)ccc3c2c(c(CCOc2ccccc2CC(=O)O)n3Cc2cccc(Cl)c2)S1 (stereo not given) | – | –
18 | 52 | – | COc1ccc(COc2ccc3c4c2CC(C)Sc4c(CSc2ccccc2C(=O)O)n3Cc2ccc(Cl)cc2)nc1 (stereo not given) | – | IC50 [2]: 370 nM
19 | 23 | 44 | CC1Cc2c(OCc3ccc(-c4ccccc4)cn3)ccc3c2c(c(CCOc2ccccc2CC(=O)O)n3Cc2cccc(F)c2)S1 (stereo not given) | 59 | –
20 | 18 | – | CC1Cc2c(OCc3ccc(-c4ccccc4)cn3)ccc3c2c(c(COc2ccccc2CC(=O)O)n3Cc2cccc(Cl)c2)S1 (stereo in doubt; 14b) | 74 | F [3]: 11%
21 | 30 | < 5 | CC1Cc2c(OCc3ccc(-c4ccccc4)cn3)ccc3c2c(c(CSc2ccccc2C(=O)O)n3Cc2ccc(Cl)cc2)S1 (stereo not given) | – | –
22 | 26 | 35 | CC1Cc2c(OCc3ccc(-c4ccccc4)cn3)ccc3c2c(c(COc2ccccc2CC(=O)O)n3Cc2ccc(Cl)cc2)S1 (stereo not given) | 27 | –
23 | 10 | – | CC1Cc2c(OCc3ccc(-c4ccccc4)cn3)ccc3c2c(c(COc2ccccc2CC(=O)O)n3Cc2cccc(Cl)c2)S1 (stereo in doubt; (-)14b) | – | Inhibition (Rattus norvegicus; 5 mg/kg): 58%; F [3]: 32%
